Tests used:
[1] = target: T1, Sodium-dependent serotonin transporter (Rattus norvegicus, UniProt P31652); assay: Binding affinity at the Serotonin transporter in rat midbrain by inhibition of 0.5 nM [3H]-paroxetine binding; assay type: tissue-based
[2] = target: T2, Norepinephrine transporter (Rattus norvegicus, UniProt Q9WTR4); assay: Inhibition of [3H]NE uptake by rat frontal cortex Norepinephrine transporter; assay type: tissue-based
Outline: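 Rat frontal cortex synaptosomes were used at 10 mg/mL tissue with 5 nM final [3H]norepinephrine and 10 μM pargyline in Krebs phosphate buffer, pH 7.4. Incubation was 3 min at 30 °C, followed by filtration and scintillation counting. Nonspecific uptake was defined with 1 μM desipramine. Three or four experiments were run in triplicate, and Ki was derived by Cheng–Prusoff.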

[3] = target: T1, Sodium-dependent serotonin transporter; assay: Inhibition of [3H]- 5-HT uptake in Serotonin transporter using serotonin uptake assay in rat midbrain tissue; assay type: tissue-based
Outline: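 Rat midbrain synaptosomes were used at 1 mg/mL tissue with 5 nM final [3H]serotonin and 10 μM pargyline in Krebs phosphate buffer, pH 7.4. Incubation was 3 min at 30 °C, followed by filtration and scintillation counting. Nonspecific uptake was defined with 1 μM citalopram. Three or four experiments were run in triplicate, and Ki was derived by Cheng–Prusoff.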

[4] = target: T3, Sodium-dependent dopamine transporter (Rattus norvegicus, UniProt P23977); assay: Binding affinity at the Dopamine transporter in rat striata by inhibition of 0.5 nM [3H]WIN-35428 binding
T3 sequence (P23977 whole entry): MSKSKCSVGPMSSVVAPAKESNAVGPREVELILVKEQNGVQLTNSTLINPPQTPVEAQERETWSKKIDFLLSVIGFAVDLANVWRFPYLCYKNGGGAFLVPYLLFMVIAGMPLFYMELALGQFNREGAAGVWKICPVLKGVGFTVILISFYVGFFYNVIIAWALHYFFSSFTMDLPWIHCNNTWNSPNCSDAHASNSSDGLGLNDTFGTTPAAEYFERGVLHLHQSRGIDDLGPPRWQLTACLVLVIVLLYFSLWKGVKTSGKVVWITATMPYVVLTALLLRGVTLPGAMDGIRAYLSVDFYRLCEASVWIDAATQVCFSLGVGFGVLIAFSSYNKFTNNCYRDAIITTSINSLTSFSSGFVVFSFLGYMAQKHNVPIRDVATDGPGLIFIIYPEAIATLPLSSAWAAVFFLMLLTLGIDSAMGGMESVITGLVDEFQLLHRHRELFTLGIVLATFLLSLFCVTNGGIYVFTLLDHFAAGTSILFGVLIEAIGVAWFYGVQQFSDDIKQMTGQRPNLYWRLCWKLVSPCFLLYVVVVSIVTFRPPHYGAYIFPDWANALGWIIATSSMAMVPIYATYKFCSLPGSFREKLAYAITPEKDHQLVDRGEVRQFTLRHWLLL

[5] = target: T4, Monoamine transporters; serotonin & dopamine (Rattus norvegicus) (UniProt P31652+P23977); assay: Ratio of IC50 value against 5-HT to that of DA transporters; assay type: protein assay
T4 sequence (P23977 whole entry, looked up): as the sequence (P23977 whole entry) above
T4 sequence (P31652 whole entry, looked up): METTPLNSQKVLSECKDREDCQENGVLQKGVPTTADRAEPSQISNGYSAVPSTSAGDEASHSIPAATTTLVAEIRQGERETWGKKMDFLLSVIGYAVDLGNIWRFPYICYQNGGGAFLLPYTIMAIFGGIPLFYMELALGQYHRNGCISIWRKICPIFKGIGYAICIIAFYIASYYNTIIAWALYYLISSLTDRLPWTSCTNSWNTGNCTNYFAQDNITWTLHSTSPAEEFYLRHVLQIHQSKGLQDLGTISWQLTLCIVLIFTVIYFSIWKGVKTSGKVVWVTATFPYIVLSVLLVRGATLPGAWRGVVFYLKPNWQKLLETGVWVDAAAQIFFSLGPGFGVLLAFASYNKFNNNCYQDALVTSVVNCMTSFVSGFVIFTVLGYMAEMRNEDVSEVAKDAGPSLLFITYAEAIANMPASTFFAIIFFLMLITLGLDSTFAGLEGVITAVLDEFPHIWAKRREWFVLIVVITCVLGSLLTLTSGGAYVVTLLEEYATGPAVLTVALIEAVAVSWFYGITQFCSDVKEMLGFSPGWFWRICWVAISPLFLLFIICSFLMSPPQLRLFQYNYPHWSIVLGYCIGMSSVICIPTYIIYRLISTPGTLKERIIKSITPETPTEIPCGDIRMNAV

[6] = target: T2, Norepinephrine transporter; assay: Binding affinity at the Norepinephrine transporter in rat frontal cortex by inhibition of 0.5 nM [3H]nisoxetine binding; assay type: tissue-based
[7] = target: Monoamine transporters; Norepininephrine & dopamine (Rattus norvegicus) (UniProt P23977+Q9WTR4); assay: Ratio of IC50 value against NE to that of DA transporters; assay type: protein assay
Outline: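 Competition binding against 0.5 nM [3H]WIN 35,428 (DA transporter) or 0.5 nM [3H]nisoxetine (NE transporter). The IC50 is the mean ± standard error of three or four experiments, each run in triplicate. Selectivity ratios are NE/DA or 5-HT/DA quotients of the IC50 values.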

[8] = target: T3, Sodium-dependent dopamine transporter; assay: Inhibition of [3H]DA uptake by rat striatal dopamine transporter
Outline: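 Rat striatal crude synaptosomes were prepared from male Sprague–Dawley rats by 0.32 M sucrose homogenisation and centrifugation at 800g then 2000g. Each tube held 1.5 mg tissue, 0.5 nM [3H]dopamine and 10 μM pargyline in Krebs phosphate buffer, pH 7.4, with dextrose and ascorbate. Incubation was 3 min at 30 °C, followed by filtration and scintillation counting. Nonspecific uptake was defined with 1 μM mazindol. Three or four experiments were run in triplicate, and Ki was derived by Cheng–Prusoff.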

[9] = target: T4, Monoamine transporters; serotonin & dopamine (Rattus norvegicus); assay: Ratio of IC50 value against Serotonin transporter to that of dopamine transporter; assay type: protein assay

T1 sequence (P31652 whole entry): as the sequence (P31652 whole entry, looked up) above
T2 sequence (Q9WTR4 whole entry): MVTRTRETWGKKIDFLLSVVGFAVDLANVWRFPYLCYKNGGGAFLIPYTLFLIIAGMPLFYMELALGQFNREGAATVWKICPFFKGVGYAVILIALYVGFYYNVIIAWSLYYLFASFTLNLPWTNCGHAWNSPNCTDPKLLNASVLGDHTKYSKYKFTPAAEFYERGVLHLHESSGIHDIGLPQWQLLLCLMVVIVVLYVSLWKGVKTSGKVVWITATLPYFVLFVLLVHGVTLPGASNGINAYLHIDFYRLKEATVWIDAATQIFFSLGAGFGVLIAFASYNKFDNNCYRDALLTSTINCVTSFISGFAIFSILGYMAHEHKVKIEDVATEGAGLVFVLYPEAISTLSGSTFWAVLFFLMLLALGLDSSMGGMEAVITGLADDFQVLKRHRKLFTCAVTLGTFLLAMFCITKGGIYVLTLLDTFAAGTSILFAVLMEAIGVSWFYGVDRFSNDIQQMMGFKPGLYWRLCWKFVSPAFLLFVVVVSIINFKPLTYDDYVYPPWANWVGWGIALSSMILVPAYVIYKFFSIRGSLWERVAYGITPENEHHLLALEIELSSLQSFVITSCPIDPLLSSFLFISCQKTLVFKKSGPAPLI

Structure (SMILES)	IC50 [1] [nM]	Ki [2] [nM]	Ki [3] [nM]	IC50 [4] [nM]	Ratio [5]	IC50 [6] [nM]	Ratio [7]	Ki [8] [nM]	Ratio [9]
COC(=O)[C@H]1[C@@H](c2ccc(F)cc2)C[C@H]2CC[C@H]1N2C	692	38.6	101						
CN1C2CCC1C(C(=O)NCO)C(c1ccc(Cl)cc1)C2 (stereo not given)				2.05	48	144	47		
CNC(=O)C1C(OC(=O)c2ccccc2)CC2CCC1N2C (stereo not given)	44800			2420	18	4210	1.7		
CC(C)OC(=O)C1C(c2ccc(Cl)cc2)CC2CCC1N2C (stereo not given)		250	129	1.4		778	556	6.04	1000
COC(=O)C1C(c2ccc(I)cc2)CC2CCC1N2C (stereo not given)		7.51	1.74	1.26		36	29	1.96	3.3
CN1C2CCC1C(C(=O)OC1CC1)C(c1ccc(I)cc1)C2 (stereo not given)				0.61	25	102	167		
Cc1ccc(C2CC3CCC(C2C(=O)OC(C)C)N3C)cc1 (stereo not given)		73.4		6.45	944	1930	299	15.3	59.9
CN1C2CCC1C(C(N)=O)C(OC(=O)c1ccccc1)C2 (stereo not given)	13700			753	18	3980	5.3		
Cc1ccc(C2CC3CCC(C2C(=O)Oc2ccccc2)N3C)cc1 (stereo not given)		278	1540	3.26		5830	1790	9.13	7410
COC(=O)[C@@H]1C2CC[C@H](C[C@@H]1c1ccccc1)N2C		37.2						49.8	
Cc1ccc(C2CC3CCC(C2C(N)=O)N3C)cc1 (stereo not given)	6370			41.8	152	4400	105		
COC(=O)C1C(c2ccc(Cl)cc2)CC2CCC1N2C (stereo not given)			5					3.68	
CN1C2CCC1C(C(=O)OCCc1ccccc1)C(OC(=O)c1ccccc1)C2 (stereo not given)	615			181		19900	110		3.4
CN1C2CCC1C(C(=O)OC/C=C/c1ccccc1)C(OC(=O)c1ccccc1)C2 (stereo not given)	368			371	1	68900	186		
CN1[C@H]2CC[C@@H]1[C@@H](C(=O)N1CCCC1)[C@@H](c1ccc(I)cc1)C2	1730			0.37		991	2680		4670
CCN(CC)C(=O)C1C(c2ccc(Cl)cc2)CC2CCC1N2C (stereo not given)	9430			5.48		5530	1010		1730
COC(=O)C1C(c2ccc(N)c(I)c2)CC2CCC1N2C (stereo not given)	120			1.35		1330	984		89

Structure (SMILES)	IC50 [1] [nM]	Ki [2] [nM]	Ki [3] [nM]	IC50 [4] [nM]	Ratio [5]	IC50 [6] [nM]	Ratio [7]	Ki [8] [nM]	Ratio [9]
CN1C2CCC1C(C(N)=O)C(c1ccc(Cl)cc1)C2 (stereo not given)	1620			11.5	141	4270	371		
COc1ccc(OC(=O)C2C(c3ccc(Cl)cc3)CC3CCC2N3C)cc1 (stereo not given)	19700			71		1520	21		277
COC(=O)C1C(c2ccc(C)cc2)CC2CCC1N2C (stereo not given)		8.42		1.71		60		7.02	
Cc1ccc(C2CC3CCC(C2C(=O)N2CCOCC2)N3C)cc1 (stereo not given)	> 100000			11.7		23600	2020		> 8550
CN1C2CCC1C(C(=O)Oc1ccccc1)C(c1ccc(Cl)cc1)C2 (stereo not given)		242	391				1490	5.25	1180
CON(C)C(=O)C1C(OC(=O)c2ccccc2)CC2CCC1N2C (stereo not given)	28200			60		3940	66		469
CN1C2CCC1C(C(=O)N1CCC1)C(c1ccc(Cl)cc1)C2 (stereo not given)	814			6.57		990	151		124
CON(C)C(=O)C1C(c2ccc(Cl)cc2)CC2CCC1N2C (stereo not given)	724			0.85		549	646		852
CN1C2CCC1C(C(=O)Oc1ccccc1)C(OC(=O)c1ccccc1)C2 (stereo not given)	33700			112		31000	277		301
CCCOC(=O)C1C(OC(=O)c2ccccc2)CC2CCC1N2C (stereo not given)	4520			196		6120	31		23
Cc1ccc(OC(=O)C2C(c3ccc(C)cc3)CC3CCC2N3C)cc1 (stereo not given)	16000			81.2		4100	50		197
CON(C)C(=O)C1C(c2ccc(C)cc2)CC2CCC1N2C (stereo not given)	3400			2.55		442	173		1330
Cc1ccc(C2CC3CCC(C2C(=O)OC2CCC2)N3C)cc1 (stereo not given)	2020			3.74		4740	1270		540
CN1C2CCC1C(C(=O)Oc1ccccc1)C(c1ccc(I)cc1)C2 (stereo not given)	184	32.7	51.6	1.5		3790	2580	6.85	123
CN1[C@H]2CC[C@@H]1[C@@H](C(=O)N1CCCC1)[C@@H](c1ccc(Cl)cc1)C2	12400			1.38		3950	2860		8980
CN1C2CCC1C(C(=O)Oc1ccc(Cl)cc1)C(c1ccc(Cl)cc1)C2 (stereo not given)	16900			55		4880	89		308
CN(C(=O)C1C(c2ccc(Cl)cc2)CC2CCC1N2C)c1ccccc1 (stereo not given)	23600			45.5		2200	48		519
